Measurements taken from ChEMBL document CHEMBL1126975 (J Med Chem, 1993).

How the values were obtained:
[1] = target: T1, Amine oxidase [flavin-containing] B (Rattus norvegicus, UniProt P19643); assay: Compound was evaluated for the time-dependence inhibition of MAO-B at 0 minute pre-incubation periods
T1 sequence (P19643 whole entry): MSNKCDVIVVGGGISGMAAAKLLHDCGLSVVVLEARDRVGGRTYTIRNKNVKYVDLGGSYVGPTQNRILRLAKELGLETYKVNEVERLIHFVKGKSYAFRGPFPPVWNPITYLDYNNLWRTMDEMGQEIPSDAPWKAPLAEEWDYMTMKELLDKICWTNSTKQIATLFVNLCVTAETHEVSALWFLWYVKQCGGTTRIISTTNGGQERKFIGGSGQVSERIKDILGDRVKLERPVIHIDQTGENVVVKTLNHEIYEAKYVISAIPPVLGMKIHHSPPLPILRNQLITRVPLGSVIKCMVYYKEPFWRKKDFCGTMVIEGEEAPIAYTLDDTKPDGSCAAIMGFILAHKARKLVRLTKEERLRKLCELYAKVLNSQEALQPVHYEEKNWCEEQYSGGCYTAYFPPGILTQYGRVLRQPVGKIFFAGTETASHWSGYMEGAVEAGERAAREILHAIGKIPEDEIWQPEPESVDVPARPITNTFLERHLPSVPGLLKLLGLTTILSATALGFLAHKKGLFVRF
In short: (§1)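 Male Sprague-Dawley rat brain crude mitochondrial fraction, MAO B. Drug preincubated with enzyme at 37 °C for 0, 20, 30 or 60 min, then radiochemical assay with 5 μM [14C]PEA at pH 7.4. IC50 read graphically from 9–12 concentrations; three experiments in duplicate.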

[2] = target: T1, Amine oxidase [flavin-containing] B; assay: Compound was evaluated for the time-dependence inhibition of MAO-B at 20 minutes pre-incubation periods; in short: as §1
[3] = target: T1, Amine oxidase [flavin-containing] B; assay: Compound was evaluated for the time-dependence inhibition of MAO-B at 30 minutes pre-incubation periods; in short: as §1
[4] = target: T1, Amine oxidase [flavin-containing] B; assay: Compound was evaluated for the time-dependence inhibition of MAO-B at 60 minutes preincubation periods; in short: as §1
[5] = target: T1, Amine oxidase [flavin-containing] B; assay: In vitro inhibitory activity on rat brain MAO-B.
In short: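 Radiochemical assay at 37 °C, pH 7.4: MAO A with 10 μM [14C]5-HT, MAO B with 5 μM [14C]PEA. Drug preincubated 20 min with enzyme. Three experiments in duplicate.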

[6] = target: T1, Amine oxidase [flavin-containing] B; assay: Ex-Vivo Time course of evaluation for the percentage inhibition of MAO-B for 0.5 hr at single dose 5 mg/kg through oral gavage (p<0.001); assay type: organism-based; parameters: dose 5 mg/kg, route oral
In short: (§2)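 Fasted male Sprague-Dawley rats (150 g) dosed orally by gavage, drug suspended in Tween 80 plus 0.5% methylcellulose; vehicle controls. The 100 mg/kg arm was dosed daily for 9 days. Four rats per time point; brains frozen and homogenized in 0.1 M phosphate pH 7.4. Assayed at 37 °C with 8 μM [14C]PEA for 1 min; toluene/ethyl acetate extraction. Percent inhibition vs control, mean ± SEM.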

[7] = target: T1, Amine oxidase [flavin-containing] B; assay: Ex-Vivo Time course of evaluation for the percentage inhibition of MAO-B for 1 hr at single dose 1 mg/kg through oral gavage (p<0.001); assay type: organism-based; parameters: dose 1 mg/kg, route oral; in short: as §2
[8] = target: T1, Amine oxidase [flavin-containing] B; assay: Ex-Vivo Time course of evaluation for the percentage inhibition of MAO-B for 1 hr at single dose 100 mg/kg through oral gavage (p<0.001); assay type: organism-based; parameters: dose 100 mg/kg, route oral
[9] = target: T1, Amine oxidase [flavin-containing] B; assay: Ex-Vivo Time course of evaluation for the percentage inhibition of MAO-B for 1 hr at single dose 1500 mg/kg through oral gavage (p<0.001); assay type: organism-based; parameters: dose 1500 mg/kg, route oral; in short: as §2
[10] = target: T1, Amine oxidase [flavin-containing] B; assay: Ex-Vivo Time course of evaluation for the percentage inhibition of MAO-B for 1 hr at single dose 5 mg/kg through oral gavage (p<0.001); assay type: organism-based; parameters: dose 5 mg/kg, route oral; in short: as §2
[11] = target: T1, Amine oxidase [flavin-containing] B; assay: Ex-Vivo Time course of evaluation for the percentage inhibition of MAO-B for 24 hr at single dose 1 mg/kg through oral gavage (not significant Wilcoxom''s test); assay type: organism-based; parameters: dose 1 mg/kg, route oral; in short: as §2
[12] = target: T1, Amine oxidase [flavin-containing] B; assay: Ex-Vivo Time course of evaluation for the percentage inhibition of MAO-B for 24 hr at single dose 100 mg/kg through oral gavage; assay type: organism-based; parameters: dose 100 mg/kg, route oral
[13] = target: T1, Amine oxidase [flavin-containing] B; assay: Ex-Vivo Time course of evaluation for the percentage inhibition of MAO-B for 24 hr at single dose 1500 mg/kg through oral gavage; assay type: organism-based; parameters: dose 1500 mg/kg, route oral
[14] = target: T2, Amine oxidase [flavin-containing] A (Rattus norvegicus, UniProt P21396); assay: Compound was evaluated for the time-dependence inhibition of MAO-A at 60 minutes of preincubated period. values are same with or without pre-incubation
T2 sequence (P21396 whole entry): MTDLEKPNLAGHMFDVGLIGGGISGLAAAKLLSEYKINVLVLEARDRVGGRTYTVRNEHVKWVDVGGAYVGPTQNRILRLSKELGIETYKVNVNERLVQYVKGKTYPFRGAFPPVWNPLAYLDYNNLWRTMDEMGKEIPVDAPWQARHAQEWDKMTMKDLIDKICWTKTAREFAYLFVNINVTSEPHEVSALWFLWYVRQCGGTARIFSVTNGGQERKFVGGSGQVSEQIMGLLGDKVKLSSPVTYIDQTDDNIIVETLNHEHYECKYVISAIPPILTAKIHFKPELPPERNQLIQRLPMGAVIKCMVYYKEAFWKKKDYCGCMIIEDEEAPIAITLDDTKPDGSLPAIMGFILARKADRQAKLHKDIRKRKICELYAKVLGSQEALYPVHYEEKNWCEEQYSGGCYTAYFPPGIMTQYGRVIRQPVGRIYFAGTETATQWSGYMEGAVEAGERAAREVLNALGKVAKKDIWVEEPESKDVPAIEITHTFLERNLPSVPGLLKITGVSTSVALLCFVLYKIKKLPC

[15] = target: T1, Amine oxidase [flavin-containing] B; assay: Ex-Vivo Time course of evaluation for the percentage inhibition of MAO-B for 24 hr at single dose 1500 mg/kg through oral gavage (p<0.001); assay type: organism-based; parameters: dose 1500 mg/kg, route oral; in short: as §2
[16] = target: T1, Amine oxidase [flavin-containing] B; assay: Ex-Vivo percentage inhibition of MAO-B after 24 hr single 5 mg/kg dose by oral gavage; assay type: organism-based; parameters: dose 5 mg/kg, route oral
In short: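 Ex vivo oral gavage in fasted male Sprague-Dawley rats (Tween 80 / 0.5% methylcellulose), four rats per group. Brain homogenate taken 24 h after dosing. MAO B assayed with 8 μM [14C]PEA, 1 min at 37 °C; percent inhibition vs vehicle control.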

[17] = target: T2, Amine oxidase [flavin-containing] A; assay: In Vitro evaluation for the inhibitory activity on rat brain by MAO-A
In short: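 Male Sprague-Dawley rat brain crude mitochondrial fraction, 0.195 mg protein/mL. Radiochemical assay at 37 °C, pH 7.4: MAO A with 10 μM [14C]5-HT, MAO B with 5 μM [14C]PEA. Drug preincubated 20 min with enzyme. […] Three experiments in duplicate.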

[18] = target: T1, Amine oxidase [flavin-containing] B; assay: Compound was evaluated for the reversibility test for the percentage inhibition of MAO B at 6.25 nM after the test
In short: (§3)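 Rat brain crude mitochondrial fraction (1.94 mg protein/mL) preincubated 1 h at 37 °C with or without inhibitor at 6.25 or 12.5 nM. Then diluted 200-fold in 100 mM phosphate pH 7.4 with 100 μM PEA, held 4 h at 37 °C, pelleted, and washed 1 h in buffer without PEA. Assayed under standard conditions (PEA 1 min); percent inhibition vs control.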

[19] = target: T1, Amine oxidase [flavin-containing] B; assay: Compound was evaluated for the reversibility test for the percentage inhibition of MAO B at 6.25 nM before the test
[20] = target: T1, Amine oxidase [flavin-containing] B; assay: Ex-Vivo Time course of evaluation for the percentage inhibition of MAO-B for 4 hr at single dose 1 mg/kg through oral gavage (p<0.001); assay type: organism-based; parameters: dose 1 mg/kg, route oral; in short: as §2
[21] = target: T1, Amine oxidase [flavin-containing] B; assay: Ex-Vivo Time course of evaluation for the percentage inhibition of MAO-B for 4 hr at single dose 5 mg/kg through oral gavage (p<0.001); assay type: organism-based; parameters: dose 5 mg/kg, route oral; in short: as §2
[22] = Selectivity for B form was estimated by the ratio of IC50 (MAO A) at 60 min to that of (MAO B)
[23] = target: T1, Amine oxidase [flavin-containing] B; assay: Ex-Vivo Time course of evaluation for the percentage inhibition of MAO-B for 0.5 hr at single dose 1 mg/kg through oral gavage [p<0.01 (Bonferroni's test)]; assay type: organism-based; parameters: dose 1 mg/kg, route oral; in short: as §2
[24] = target: T1, Amine oxidase [flavin-containing] B; assay: Ex-Vivo Time course of evaluation for the percentage inhibition of MAO-B for 24 hr at once-daily dose for 9 days 100 mg/kg through oral gavage (p<0.001)
[25] = target: T1, Amine oxidase [flavin-containing] B; assay: Compound was evaluated for the reversibility test for the percentage inhibition of MAO B at 6.25 nM after the test at 12.5 nM; in short: as §3
[26] = target: T1, Amine oxidase [flavin-containing] B; assay: Compound was evaluated for the reversibility test for the percentage inhibition of MAO B at 6.25 nM before the test at 12.5 nM

## N#CCCn1nc(-c2ccc(OCc3ccccc3)cc2)oc1=O
[1]
  IC50: 25 nM
[2]
  IC50: 2.7 nM
[3]
  IC50: 2.2 nM
[4]
  IC50: 1.4 nM
[5]
  IC50: 2.2 nM
[6]
  inhibition at 5 mg/kg: 69%
[7]
  inhibition at 1 mg/kg: 86%
[8]
  inhibition at 100 mg/kg: 90%
[9]
  inhibition at 1500 mg/kg: 91%
[10]
  inhibition at 5 mg/kg: 87%
[11]
  inhibition at 1 mg/kg: 18%
[12]
  inhibition at 100 mg/kg: 3%
[13]
  inhibition at 1500 mg/kg: 2%
[14]
  IC50: > 100000 nM
[15]
  inhibition at 1500 mg/kg: 74%
[16]
  inhibition at 5 mg/kg: 18%
[17]
  Inhibition: 10%
[18]
  inhibition at 0.00625 µM: 102%
[19]
  inhibition at 0.00625 µM: 35%
[20]
  inhibition at 1 mg/kg: 75%
[21]
  inhibition at 5 mg/kg: 83%
[22]
  Selectivity: > 71400
[23]
  inhibition at 1 mg/kg: 34%
[24]
  inhibition at 100 mg/kg: 73%

## C#CCN(C)[C@H](C)Cc1ccccc1 [SELEGILINE]
[25]
  inhibition at 0.00625 µM: 21%
[26]
  inhibition at 0.00625 µM: 21%
